From ChEMBL document CHEMBL1134366, “Enantiospecific synthesis and pharmacological evaluation of a series of super-potent, conformationally restricted 5-HT(2A/2C) receptor agonists” (J Med Chem, 2001)

Tests used:
[1] = biological target: 5-hydroxytryptamine receptor 2A (Rattus norvegicus) (UniProt P14842); assay: Percent maximal 5-HT stimulation at cloned rat 5-hydroxytryptamine 2A receptor (phosphoinositide hydrolysis study) at a conc of 100 uM
[2] = biological target: T1, 5-hydroxytryptamine receptor 2A (Rattus norvegicus, UniProt P14842); assay: Ability to stimulate phosphoinositide hydrolysis in NIH3T3 cells expressing the 5-hydroxytryptamine 2A receptor; type: cell-based
T1 sequence (P14842 whole entry): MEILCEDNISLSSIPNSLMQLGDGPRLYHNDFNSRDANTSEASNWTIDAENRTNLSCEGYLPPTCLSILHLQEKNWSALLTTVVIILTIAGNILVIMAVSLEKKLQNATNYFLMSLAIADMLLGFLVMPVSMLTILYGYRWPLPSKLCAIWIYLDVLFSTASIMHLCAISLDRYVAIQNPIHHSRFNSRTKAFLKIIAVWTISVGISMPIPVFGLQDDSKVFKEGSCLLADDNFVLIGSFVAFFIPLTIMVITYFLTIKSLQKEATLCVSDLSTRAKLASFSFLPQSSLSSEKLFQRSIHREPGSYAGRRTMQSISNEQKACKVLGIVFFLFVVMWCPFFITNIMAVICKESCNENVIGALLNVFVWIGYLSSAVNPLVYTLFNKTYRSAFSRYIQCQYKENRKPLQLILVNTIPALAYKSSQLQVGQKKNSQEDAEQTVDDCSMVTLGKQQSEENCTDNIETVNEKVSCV

[3] = biological target: T1, 5-hydroxytryptamine receptor 2A; assay: Binding affinity at cloned rat 5-hydroxytryptamine 2A receptor using [3H]DOB as radioligand
Procedure, shortened: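 Competition binding using harvested, frozen NIH-3T3 cells stably expressing rat 5-HT2A, serum-starved 5 h before harvest. Incubated 60 min at 25 °C, then rapid filtration onto GF/B filters pre-soaked in 0.3% polyethylenimine, and scintillation counting. Nonspecific binding defined with 10 µM cinanserin in the saturation assays.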

[4] = biological target: T2, 5-hydroxytryptamine receptor 2C (Rattus norvegicus, UniProt P08909); assay: Binding affinity at cloned rat 5-hydroxytryptamine 2C receptor using [3H]DOI as radioligand
T2 sequence (P08909 whole entry): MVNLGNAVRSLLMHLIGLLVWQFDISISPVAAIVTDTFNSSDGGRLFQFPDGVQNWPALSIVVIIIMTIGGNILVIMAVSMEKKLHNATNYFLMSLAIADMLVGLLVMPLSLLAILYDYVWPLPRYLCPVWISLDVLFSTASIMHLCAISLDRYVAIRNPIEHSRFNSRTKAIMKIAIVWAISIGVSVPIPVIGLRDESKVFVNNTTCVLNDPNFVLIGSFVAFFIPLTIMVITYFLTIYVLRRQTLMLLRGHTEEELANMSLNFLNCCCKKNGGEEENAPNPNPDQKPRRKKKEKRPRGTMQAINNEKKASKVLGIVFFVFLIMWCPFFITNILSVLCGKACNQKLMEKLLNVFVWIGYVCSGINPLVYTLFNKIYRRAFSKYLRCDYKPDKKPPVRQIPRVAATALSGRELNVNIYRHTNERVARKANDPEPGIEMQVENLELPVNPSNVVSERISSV
Procedure, shortened: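 Competition binding using harvested, frozen NIH-3T3 cells stably expressing rat 5-HT2C. Buffer 50 mM Tris, 0.5 mM EDTA, 10 mM MgCl2, pH 7.4. Incubated 60 min at 25 °C, then rapid filtration onto polyethylenimine-treated GF/B filters and scintillation counting. Nonspecific binding defined with 10 µM mianserin in the saturation assays.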

Chain of 5-hydroxytryptamine receptor 2A (Rattus norvegicus) (P14842 whole entry): as the sequence (P14842 whole entry) above

Compound	Max stimulation [1] [%]	EC50 [2] [nM]	Ki [3] [nM]	Ki [4] [nM]
C[C@@H](N)Cc1c2ccoc2c(Br)c2ccoc12	93	2.7	0.31	0.11
C[C@@H](N)Cc1c2ccoc2c(C(F)(F)F)c2ccoc12	60	3.8	0.29	0.4
C[C@H](N)Cc1c2ccoc2cc2ccoc12	68	650	37.9	6
C[C@H](N)Cc1c2c(c(C(F)(F)F)c3c1OCC3)OCC2	60	30	2	1.6
C[C@@H](N)Cc1c2c(cc3c1OCC3)OCC2	99	5650	54.4	8.2
COc1cc(C(F)(F)F)c(OC)cc1CC(C)N (configuration not stated)	86	68.4	2.2	3.78
C[C@@H](N)Cc1c2c(c(Br)c3c1OCC3)OCC2	80	8.38	1.2	0.26
C[C@H](N)Cc1c2ccoc2c(Br)c2ccoc12	79	19	0.68	0.25
C[C@H](N)Cc1c2c(cc3c1OCC3)OCC2	62	2360	227	119
COc1cc(CC(C)N)c(OC)cc1Br (configuration not stated)	79			
C[C@H](N)Cc1c2ccoc2c(C(F)(F)F)c2ccoc12	52	12	0.32	0.69
C[C@@H](N)Cc1c2c(c(C(F)(F)F)c3c1OCC3)OCC2	69	28	0.7	1.9
COc1ccc(OC)c(C[C@@H](C)N)c1	16	> 10000	2340	520
C[C@@H](N)Cc1c2ccoc2cc2ccoc12	76	590	1.5	0.79
C[C@H](N)Cc1c2c(c(Br)c3c1OCC3)OCC2	76	35	2.6	1.1
